According to PMC6136352 (Journal of Enzyme Inhibition and Medicinal Chemistry, 2018):

Key:
KG1a cells = test: MTT cytotoxicity assay, KG1a; assay type: cell-based, human; conditions: for IC50: Homo sapiens, KG-1a, 72 h, read-out: IC50 KG1a
Outline: (§1)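 Exponentially growing leukaemia lines were seeded at 1 × 10⁴ cells/well in supplemented RPMI 1640. After 24 h, test compounds were added over a concentration range for 72 h, with adriamycin as positive control. MTT (5 mg/ml stock) was added for 4 h. Plates were spun at 2000 rpm for 20 min, the supernatant replaced by DMSO, and absorbance read at 570 nm. IC50 was fitted; each value is the mean of three independent experiments.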

HL-60 cells = test: MTT cytotoxicity assay, HL-60; assay type: cell-based; conditions: Homo sapiens, HL-60, 72 h, read-out: IC50 HL-60
Outline: as §1

[1] = cited from earlier work
[2] = cited from earlier work; remark: listed apart in the source

Row | SMILES | IC50 (KG1a cells) | drop of activity against KG1a than that against HL-60 (KG1a cells; ratio of IC50 values) | IC50 (HL-60 cells) | solubility [1] | stability in acidic and basic conditions [2]
1 | COc1cccc2c1C(=O)c1c(O)c3c(c(O)c1C2=O)C[C@@](O)(C(=O)CO)C[C@@H]3O[C@H]1C[C@H](N)[C@H](O)[C@H](C)O1 [ADR, adriamycin] | 0.75 ± 0.05 µM | 34 folds | 0.022 ± 0.005 µM |  | 
2 | C=C1C(=O)O[C@H]2[C@H]1CC/C(C)=C/CC[C@@]1(C)O[C@@H]21 [PTL, Parthenolide] | 6.1 ± 1.8 µM |  | 3.8 ± 1.2 µM | poor solubility | instability in both acidic and basic conditions
